# Where two headings read alike, the source gives them in different places.
# Tests used:
# [1] = assay type: in vivo, human; conditions: human, plasma, oral; for AUC(0-t): AUC0-12h; for concentration at 12 h: C12h
# Outline: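 Test compound was given as oral capsules with […] water after a 2-h fast, BID Q12hr, 3–6 patients per dose level. Docetaxel 60 mg/m2 was a 1-h IV infusion 2 h beforehand. […] was sampled on Cycle 1 Day 1 (predose, 0.5–24 h after dose 1) and Day 2 (predose, 0.5–44 h after dose 4). Analysis was non-compartmental, with AUC by linear-up/log-down trapezoidal method and Cmax/Tmax by inspection.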
# [2] = tested on: advanced and/or refractory solid tumors; assay: Tumor response; assay type: in vivo, human
# AK-A = conditions: adenosine triphosphate-competitive inhibitor; cited from earlier work
# [3] = tested on: other kinases, including both Aurora B and Aurora C; conditions: cited from earlier work
# HeLaS3 cells = conditions: cited from earlier work
# [4] = tested on: human tumor cell lines and xenograft models; conditions: subset of human tumor cell lines and xenograft models; cited from earlier work
# [5] = 1200 mg/day, Panel 1 (MT), Dose 1
# [6] = 1200 mg/day, Panel 1 (MT), Dose 4
# [7] = 1500 mg/day, Panel 1 (MT), Dose 1
# [8] = 1500 mg/day, Panel 1 (MT), Dose 4
# [9] = 1800 mg/day, Panel 1 (MT), Dose 1
# [10] = 1800 mg/day, Panel 1 (MT), Dose 4
# [11] = Panel 2: (N = 17) MK-5108 CT with docetaxel
compound,measurement,setting,value
O=C(O)[C@]1(Cc2cccc(Nc3nccs3)n2)CC[C@@H](Oc2cccc(Cl)c2F)CC1 [MK-5108],Tmax,"[1]; 800 mg/day, Tmax, Panel 1 (MT), Dose 1, median (range)",1 h
same,Tmax,"[1]; 800 mg/day, Tmax, Panel 1 (MT), Dose 4, median (range)",1 h
same,half-life,"[1]; 800 mg/day, t1/2, 800 mg/day, Panel 1 (MT), Dose 4",11.1 ± 1.1 h
same,AUC(0-t),[1]; [5],96.6 ± 45.6 µM·h
same,AUC(0-t),[1]; [6],116 ± 61.4 µM·h
same,concentration at 12 h,[1]; [5],2.12 ± 2.09 µM
same,concentration at 12 h,[1]; [6],3.31 ± 0.53 µM
same,Cmax,[1]; [5],22.3 ± 12.7 µM
same,Cmax,[1]; [6],25 ± 9.4 µM
same,Tmax,"[1]; 1200 mg/day, Tmax, Panel 1 (MT), Dose 1, median (range)",2 h
same,Tmax,"[1]; 1200 mg/day, Tmax, Panel 1 (MT), Dose 4, median (range)",3 h
same,half-life,"[1]; 1200 mg/day, t1/2, 1200 mg/day, Panel 1 (MT), Dose 4",8.3 ± 3.3 h
same,AUC(0-t),[1]; [7],83.2 ± 50.8 µM·h
same,AUC(0-t),[1]; [8],131 ± 53.2 µM·h
same,concentration at 12 h,[1]; [7],1.04 ± 0.4 µM
same,concentration at 12 h,[1]; [8],2.8 ± 1.26 µM
same,Cmax,[1]; [7],20.8 ± 10.6 µM
same,Cmax,[1]; [8],28.9 ± 13.6 µM
same,Tmax,"[1]; 1500 mg/day, Tmax, Panel 1 (MT), Dose 1, median (range)",2 h
same,Tmax,"[1]; 1500 mg/day, Tmax, Panel 1 (MT), Dose 4, median (range)",2 h
same,half-life,"[1]; 1500 mg/day, t1/2, 1500 mg/day, Panel 1 (MT), Dose 4",11.4 ± 2 h
same,AUC(0-t),[1]; [9],101 ± 39.3 µM·h
same,AUC(0-t),[1]; [10],234 ± 62.7 µM·h
same,concentration at 12 h,[1]; [9],4.78 ± 4.64 µM
same,concentration at 12 h,[1]; [10],6.85 ± 3.96 µM
same,Cmax,[1]; [9],24.8 ± 9.6 µM
same,Cmax,[1]; [10],50.2 ± 11.4 µM
same,Tmax,"[1]; 1800 mg/day, Tmax, Panel 1 (MT), Dose 1, median (range)",2 h
same,Tmax,"[1]; 1800 mg/day, Tmax, Panel 1 (MT), Dose 4, median (range)",3 h
same,half-life,"[1]; 1800 mg/day, t1/2, 1800 mg/day, Panel 1 (MT), Dose 4",6.6 ± 0.6 h
same,Tmax,"[1]; Median Tmax, following the first dose, across dose levels",1 to 4 h
same,Tmax,"[1]; Median Tmax, following the fourth dose, across dose levels",1 to 6 h
same,half-life,"[1]; mean t1/2, range across dose levels, across both panels",6.6 to 13.5 h
same,half-life,"[1]; t1/2 range (variable), following Dose 4",5 to 29 h
same,Partial Response,"[2]; MK-5108 225 Q12hr (450 mg/day) CT, 1 patient",5.9%
same,stable disease,"[2]; MK-5108 CT, 7 patients",41.2%
same,Progressive Disease,"[2]; MK-5108 MT, 8 patients",44.4%
same,stable disease,"[2]; MK-5108 MT, 9 patients",50%
same,best response: stable disease (patients/evaluable),[2]; Panel 1 (MT),9/17
same,median duration of stable disease,[2]; Panel 1 (MT),88 days
same,Partial Response,[2]; Panel 1: (N = 18) MK-5108 MT,0 (0.0) n (%)
same,Progressive Disease,[2]; Panel 1: (N = 18) MK-5108 MT,8 (44.4) n (%)
same,Tumor response category: Discontinued due to AE,[2]; Panel 1: (N = 18) MK-5108 MT,1 (5.6) n (%)
same,stable disease,[2]; Panel 1: (N = 18) MK-5108 MT,9 (50.0) n (%)
same,best response: SD (patients/evaluable),[2]; Panel2 (CT),7/16
same,median duration of stable disease,[2]; Panel2 (CT),48 days
same,best response: PR (patients/evaluable),"[2]; Panel2 (CT), 450 mg/day",1/16
same,Partial Response,[2]; [11],1 (5.9) n (%)
same,Progressive Disease,[2]; [11],8 (47.1) n (%)
same,Tumor response category: Discontinued due to AE,[2]; [11],1 (5.9) n (%)
same,stable disease,[2]; [11],7 (41.2) n (%)
same,complete responses,[2]; either of the treatment panels,no complete responses
same,IC50,AK-A,0.064 nM
same,target specificity relative to other kinases,[3],comparatively high target specificity
same,apoptosis in combination with docetaxel,HeLaS3 cells,robustly potentiated apoptosis
same,single-agent activity,[4],modest single-agent activity

# — article PMC4806784 (Investigational new drugs, 2015)
